Data from ChEMBL document CHEMBL1136836, “Aryloxy cyclohexyl imidazoles: a novel class of antileishmanial agents” (Bioorg Med Chem Lett, 2009).
In brackets after ≈: the same amount, converted by molar mass.

Legend:
Leishmania donovani [1] = assay: Antileishmanial activity against Leishmania donovani extracellular promastigotes at 10 ug/ml after 72 hrs by luciferase activity-based drug susceptibility assay; assay type: functional
Method in brief: (§1)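 Transgenic L. donovani promastigotes tested at various concentrations up to a maximum of 10 µg/ml, with sodium stibogluconate and pentamidine as reference drugs. IC50 derived by Probit analysis.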

Leishmania donovani [2] = assay: Antileishmanial activity against Leishmania donovani intracellular amastigotes infected in mouse J774A1 cells at 10 ug/ml after 48 hrs by luciferase activity-based drug susceptibility assay; assay type: functional; settings: for inhibition at 10 µg/mL: J774.A1, 48 h
Method in brief: (§2)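 Intracellular amastigotes of transgenic L. donovani in mouse J-774-A-1 macrophages, exposed to a range of concentrations up to a maximum of 10 µg/ml. Sodium stibogluconate and pentamidine served as reference drugs. IC50 calculated by Probit analysis.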

Leishmania donovani [3] = assay: Antileishmanial activity against Leishmania donovani infected in hamster assessed as inhibition of parasite growth at 20 mg/kg, ip for 10 days; assay type: functional, organism-based; design: dose 20 mg/kg
Method in brief: (§3)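 L. donovani-infected hamster model. Dosing was intraperitoneal, 10 doses: test compounds at 50 mg/kg, sodium stibogluconate at 20 mg/kg, pentamidine at 40 mg/kg. Read-out is percent inhibition of parasites.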

J774.A1 = assay: (§4) Selectivity index, ratio of CC50 for mouse J774A1 cells to IC50 for Leishmania donovani intracellular amastigotes infected in mouse J774A1 cells; assay type: functional
Method in brief: (§5)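 SI is based on CC50 in J-774-A-1 macrophages and IC50 in the antileishmanial assay.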

Leishmania donovani [4] = assay: Antileishmanial activity against Leishmania donovani extracellular promastigotes after 72 hrs by luciferase activity-based drug susceptibility assay; assay type: functional, organism-based; method in brief: as §1
Leishmania donovani [5] = assay: Antileishmanial activity against Leishmania donovani intracellular amastigotes infected in mouse J774A1 cells after 48 hrs by luciferase activity-based drug susceptibility assay; assay type: functional, organism-based; settings: for Activity: J774.A1; for IC50: J774.A1, 48 h; method in brief: as §2
[6] = Cytotoxicity against mouse J774A1 cells after 48 hrs by Geimsa staining method; assay type: cell-based, J774.A1
Method in brief: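 Mouse macrophage line J-774-A-1 used for the cytotoxicity read-out. CC50 is the concentration giving 50% inhibition of cell viability.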

[7] = as §4; assay type: functional, J774.A1; method in brief: as §5
Leishmania donovani [8] = assay: Antileishmanial activity against Leishmania donovani infected in hamster assessed as inhibition of parasite growth at 40 mg/kg, ip for 10 days; assay type: functional; settings: 240 h, route intraperitoneal; method in brief: as §3
Leishmania donovani [9] = assay: Antileishmanial activity against Leishmania donovani infected in hamster assessed as inhibition of parasite growth at 50 mg/kg, ip for 10 days; assay type: functional; settings: 240 h, route intraperitoneal; method in brief: as §3

Compound	inhibition (Leishmania donovani [1])	inhibition (Leishmania donovani [2]; J774.A1)	inhibition (Leishmania donovani [3])	Ratio CC50/IC50 (J774.A1)	Activity (Leishmania donovani [4])	Activity (Leishmania donovani [5])	inhibition at 10 µg/mL (Leishmania donovani [1])	inhibition at 10 µg/mL (Leishmania donovani [2])	CC50 at 48 h [6]	Ratio CC50/IC50 [7]	IC50 (Leishmania donovani [4])	IC50 (Leishmania donovani [5])	inhibition in vivo at 40 mg/kg (Leishmania donovani [8])	inhibition in vivo at 50 mg/kg (Leishmania donovani [9])
D-gluconic acid 2,4:2',4'-O-[oxybis(oxidostibylidyne)]bis-trisodium salt nonahydrate	100%	100%	84.1%	6.38	Dose-dependent effect	Dose-dependent effect								
O=[N+]([O-])c1ccc(OC2C(Cn3ccnc3)CCCC2Cn2ccnc2)c(C(F)(F)F)c1 (stereo not drawn)					Dose-dependent effect	Dose-dependent effect	100%	100%	14.4 µg/mL (≈ 32.1 µM)	24.557	6.72 µg/mL (≈ 15 µM)	0.588 µg/mL (≈ 1.31 µM)		
O=[N+]([O-])c1ccccc1OC1C(Cn2ccnc2)CCCC1Cn1ccnc1 (stereo not drawn)					Dose-dependent effect	Dose-dependent effect	100%	100%	69.4 µg/mL (≈ 182 µM)	28.47	9.57 µg/mL (≈ 25.1 µM)	2.44 µg/mL (≈ 6.39 µM)		
N=C(N)c1ccc(OCCCCCOc2ccc(C(=N)N)cc2)cc1 [PENTAMIDINE]					Dose-dependent effect	Dose-dependent effect	100%	100%	31.3 µg/mL (≈ 92 µM)	2.58	0.643 µg/mL (≈ 1.89 µM)	12.1 µg/mL (≈ 35.6 µM)	92%	
OC1C(Cn2ccnc2)CCCC1Cn1ccnc1 (stereo not drawn)					Dose-dependent effect	Dose-dependent effect	100%	100%	> 100 µg/mL	>9.28	9.4 µg/mL (≈ 36.1 µM)	10.8 µg/mL (≈ 41.4 µM)		
O=[N+]([O-])c1ccc(O[C@H]2CCCC[C@@H]2Cn2ccnc2)c(C(F)(F)F)c1					Dose-dependent effect	Dose-dependent effect	100%	100%	13.8 µg/mL (≈ 37.5 µM)	6.49	2.37 µg/mL (≈ 6.42 µM)	2.13 µg/mL (≈ 5.77 µM)		
O=[N+]([O-])c1ccc(OC2C(n3ccnc3)CCCC2n2ccnc2)c(F)c1 (stereo not drawn)					Dose-dependent effect	Dose-dependent effect	100%	100%	90.6 µg/mL (≈ 244 µM)	30	6.13 µg/mL (≈ 16.5 µM)	3.02 µg/mL (≈ 8.13 µM)		56.7%
O=[N+]([O-])c1ccc(O[C@H]2CCCC[C@@H]2Cn2ccnc2)c(F)c1					Dose-dependent effect	Dose-dependent effect	100%	100%	> 100 µg/mL	>140.84	1.08 µg/mL (≈ 3.38 µM)	0.71 µg/mL (≈ 2.22 µM)		55.4%
O=[N+]([O-])c1ccc(OC2C(n3ccnc3)CCCC2n2ccnc2)cc1 (stereo not drawn)					Dose-dependent effect	Dose-dependent effect	100%	100%	> 100 µg/mL	>11.4	4.67 µg/mL (≈ 13.2 µM)	8.76 µg/mL (≈ 24.8 µM)		
O=[N+]([O-])c1ccc(OC2C(Cn3ccnc3)CCCC2Cn2ccnc2)c(F)c1 (stereo not drawn)					Dose-dependent effect	Dose-dependent effect	100%	100%	39.4 µg/mL (≈ 98.6 µM)	33.64	3.57 µg/mL (≈ 8.94 µM)	1.17 µg/mL (≈ 2.93 µM)		77.9%
FC(F)(F)c1ccc(O[C@H]2CCCC[C@@H]2Cn2ccnc2)cc1					Dose-dependent effect	Dose-dependent effect	100%	100%	35.6 µg/mL (≈ 110 µM)	9.292	0.81 µg/mL (≈ 2.5 µM)	3.83 µg/mL (≈ 11.8 µM)		
O=[N+]([O-])c1ccccc1O[C@H]1CCCC[C@@H]1Cn1ccnc1					Dose-dependent effect	Dose-dependent effect	100%	100%	63.1 µg/mL (≈ 209 µM)	9.39	4.23 µg/mL (≈ 14 µM)	6.72 µg/mL (≈ 22.3 µM)		
O=[N+]([O-])c1ccc(OC2C(Cn3ccnc3)CCCC2Cn2ccnc2)cc1 (stereo not drawn)					Dose-dependent effect	Dose-dependent effect	100%	100%	73.9 µg/mL (≈ 194 µM)	37.51	5.52 µg/mL (≈ 14.5 µM)	1.97 µg/mL (≈ 5.16 µM)		52%
FC(F)(F)c1ccc(OC2C(n3ccnc3)CCCC2n2ccnc2)cc1 (stereo not drawn)					Dose-dependent effect	Dose-dependent effect	100%	100%	96.4 µg/mL (≈ 256 µM)	32.143	2.06 µg/mL (≈ 5.47 µM)	3 µg/mL (≈ 7.97 µM)		36.8%
FC(F)(F)c1ccc(OC2C(Cn3ccnc3)CCCC2Cn2ccnc2)cc1 (stereo not drawn)					Dose-dependent effect	Dose-dependent effect	100%	100%	94.5 µg/mL (≈ 234 µM)	83.6	3.28 µg/mL (≈ 8.12 µM)	1.13 µg/mL (≈ 2.79 µM)		51%
O=[N+]([O-])c1ccc(O[C@H]2CCCC[C@@H]2Cn2ccnc2)cc1					Dose-dependent effect	Dose-dependent effect	100%	100%	44.6 µg/mL (≈ 148 µM)	9.757	0.82 µg/mL (≈ 2.72 µM)	4.57 µg/mL (≈ 15.2 µM)		
